According to ChEMBL document CHEMBL1146536, “Pochonins A-F, new antiviral and antiparasitic resorcylic acid lactones from Pochonia chlamydosporia var. catenulata” (J Nat Prod, 2003):
Calls of active or inactive are those of the source. The rule behind the calls is not given here.

Key:
[1] = target: T1, Estrogen receptor beta (Homo sapiens, UniProt Q92731); assay: Agonist activity at ERbeta up to 10 uM by fluorescence polarization assay; type: functional
[2] = Cytotoxicity against PCKC by crystal violet staining; parameters: species or system Gallus gallus; details: chicken
How it was run: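 Uninfected compound-treated primary chicken kidney cells served as toxicity controls in the 120 h monolayer assay (200, 10, 1, 0.1 ppm). Viability judged microscopically or by crystal violet after 5 min MeOH fixation.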

[3] = tested on: Neospora caninum; assay: Antiparasitic activity against Neospora caninum NC-1 infected in african green monkey Vero cells treated 2 hrs postinfection by MMDA assay; type: functional, organism-based
[4] = tested on: Human alphaherpesvirus 1; assay: Antiviral activity against HSV1 F infected in african green monkey Vero cells assessed as reduction of virus-induced cytopathic effect by cellular replication assay; type: functional, organism-based
How it was run: (§1)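 HSV1 strain F replication in Vero cells, 0.1 nM to 125 µM. IC50 is the concentration reducing viral cytopathic effect by 50%; Tox50 is the concentration reducing cell viability by 50%. SI = Tox50/IC50.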

[5] = tested on: Vero; assay: Cytotoxicity against african green monkey Vero cells at 2.5 uM by crystal violet staining; type: cell-based; details: chlorocebus sabaeus
[6] = target: T1, Estrogen receptor beta; assay: Agonist activity at ERbeta by fluorescence polarization assay; type: functional
[7] = tested on: Eimeria tenella; assay: Antiparasitic activity against Eimeria tenella Houghton infected in PCKC at 10 ppm treated 2 hrs postinfection by MMDA assay; type: functional, organism-based
How it was run: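 Confluent primary chicken kidney cell monolayers (DMEM or RPMI with 10% FBS, glutamine, essential amino acids; 37 °C, 5% CO2) in 96-well plates infected with E. tenella Houghton; compounds added 2 h post infection at 200, 10, 1, 0.1 ppm. Stopped 120 h post infection; monolayer disruption scored microscopically or by crystal violet after MeOH fixation (2 full, 1 weak, 0 none).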

[8] = Selectivity index, ratio of cytotoxicity against african green monkey Vero cells to IC50 for HSV1 F; type: toxicity, cell-based; details: read-out: Selectivity Index; how it was run: as §1
[9] = tested on: Eimeria tenella; assay: Antiparasitic activity against Eimeria tenella Houghton infected in PCKC at 1 ppm treated 2 hrs postinfection by MMDA assay; type: functional, organism-based
How it was run: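 Primary chicken kidney cell monolayers grown to confluence with 10% FBS, glutamine and essential amino acids at 37 °C, 5% CO2, in 96-well plates. They were infected with E. tenella Houghton, and test samples were added 2 h post infection. Tested at 200, 10, 1 and 0.1 ppm; stopped at 120 h. Monolayer integrity was read microscopically or by MeOH fixation and crystal violet. Scored as full, weak, none or cytotoxic.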

[10] = tested on: Vero; assay: Cytotoxicity against african green monkey Vero cells by crystal violet staining; type: cell-based; details: chlorocebus sabaeus
[11] = tested on: Vero; assay: Cytotoxicity against african green monkey Vero cells at 10 uM by crystal violet staining; type: cell-based; details: chlorocebus sabaeus
[12] = Human alphaherpesvirus 1, F, Vero

T1 sequence (Q92731 whole entry): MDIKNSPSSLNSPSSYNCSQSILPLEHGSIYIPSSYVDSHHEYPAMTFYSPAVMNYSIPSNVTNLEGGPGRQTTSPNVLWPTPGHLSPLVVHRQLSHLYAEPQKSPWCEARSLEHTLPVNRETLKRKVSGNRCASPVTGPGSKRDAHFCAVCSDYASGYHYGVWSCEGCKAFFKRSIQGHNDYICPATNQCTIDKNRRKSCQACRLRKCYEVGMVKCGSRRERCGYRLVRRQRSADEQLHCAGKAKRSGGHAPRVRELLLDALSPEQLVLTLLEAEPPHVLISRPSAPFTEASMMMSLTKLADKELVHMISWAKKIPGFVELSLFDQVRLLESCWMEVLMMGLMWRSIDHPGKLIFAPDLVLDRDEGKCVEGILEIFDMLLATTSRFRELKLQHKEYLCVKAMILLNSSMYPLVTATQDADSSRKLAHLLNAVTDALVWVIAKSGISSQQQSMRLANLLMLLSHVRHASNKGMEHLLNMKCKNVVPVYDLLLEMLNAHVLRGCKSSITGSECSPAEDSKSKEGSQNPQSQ

SMILES	Activity [1]	Activity [2]	Activity [3]	Activity [4]	IC50 [4, 12] [nM]	other results
C[C@@H]1C/C=C/CC/C=C/C(=O)Cc2c(Cl)c(O)cc(O)c2C(=O)O1 [POCHONIN D]	inactive	Toxic	inactive	inactive	–	Activity [5]: Toxic
COc1cc(O)c2c(c1)/C=C/CCC[C@H](O)CCC[C@H](C)OC2=O	–	–	–	inactive	–	Activity [6]: inactive
C[C@H]1C[C@H]2O[C@@H]2CC/C=C/C(=O)Cc2c(Cl)c(O)cc(O)c2C(=O)O1 [POCHONIN A]	inactive	–	inactive	–	2000	Activity [7]: Active
C[C@H]1CCC[C@@H](O)CCCCCc2cc(O)cc(O)c2C(=O)O1 (stereo in doubt; 21) [TALERANOL]	–	–	–	–	–	IC50 ([4]; vero): 15000 nM
C[C@H]1CCCC(=O)CCCCCc2cc(O)cc(O)c2C(=O)O1 (stereo in doubt; 19) [ZEARALANONE]	–	–	–	–	–	EC50 [6]: 660 nM
C[C@@H]1C[C@H]2O[C@@H]2CC/C=C/C(=O)Cc2cc(O)cc(O)c2C(=O)O1 [MONOCILLIN III]	inactive	–	inactive	–	400	selectivity ratio [8]: 7.5
C[C@H]1C[C@H]2O[C@@H]2CCCCC(=O)Cc2c(Cl)c(O)cc(O)c2C(=O)O1 [TETRAHYDROMONORDEN]	inactive	–	inactive	–	1500	Activity [9]: inactive; Activity [7]: Active
C[C@H]1CCC[C@H](O)CCCCCc2cc(O)cc(O)c2C(=O)O1	–	–	–	inactive	–	–
C[C@@H]1C[C@H]2O[C@@H]2/C=C\C=C\C(=O)Cc2c(Cl)c(O)cc(O)c2C(=O)O1 [RADICICOL]	–	Toxic	inactive	–	200	Activity [9]: inactive; Activity [10]: Toxic; Activity [7]: Active
C[C@H]1C[C@H](O)C(Cl)/C=C\C=C\C(=O)Cc2c(Cl)c(O)cc(O)c2C(=O)O1 (stereo not given in full) [POCHONIN C]	inactive	Toxic	inactive	–	6000	–
C[C@H]1C/C=C/CC/C=C/C(=O)Cc2cc(O[C@@H]3O[C@H](CO)[C@@H](O)[C@H]3O)cc(O)c2C(=O)O1 [MONOCILLIN II GLYCOSIDE]	inactive	Toxic	inactive	–	–	Activity [11]: Toxic
C[C@H]1C/C=C/C(O)C/C=C/C(=O)Cc2c(Cl)c(O)cc(O)c2C(=O)O1 (stereo not given in full) [POCHONIN E]	inactive	Toxic	inactive	–	1500	–
C[C@H]1CCC[C@@H](O)CCCCCc2cc(O)cc(O)c2C(=O)O1 (stereo in doubt; 17) [TALERANOL]	–	–	–	–	–	IC50 ([4]; vero): 1500 nM
CC/C=C\[C@H](O)[C@H](O)C1=C(C)C(=O)[C@]2(O1)C(=O)N[C@@](OC)(C(=O)c1ccccc1)[C@@H]2O [PSEUROTIN A]	–	–	inactive	–	50000	selectivity ratio [8]: 6; Activity [7]: Active
C[C@H]1CCCC(=O)CCCCCc2cc(O)cc(O)c2C(=O)O1 (stereo in doubt; 16)	–	–	–	inactive	–	–
C[C@H]1CCCC(=O)CCC/C=C/c2cc(O)cc(O)c2C(=O)O1 [ZEARALENONE]	–	–	–	inactive	–	EC50 [6]: 110 nM
C[C@H]1CCCC(=O)CCCCCc2cc(O)cc(O)c2C(=O)O1 (stereo in doubt; 16) [ZEARALANONE]	–	–	–	–	–	EC50 [6]: 38 nM
C[C@H]1CCCC(=O)CCCCCc2cc(O)cc(O)c2C(=O)O1 (stereo in doubt; 19)	–	–	–	inactive	–	–
C[C@H]1C[C@H]2O[C@@H]2C[C@H](O)/C=C/C(=O)Cc2c(Cl)c(O)cc(O)c2C(=O)O1 [POCHONIN B]	inactive	Toxic	inactive	–	10000	–
